High-throughput results as filed in PubChem.
The list is not random: actives were taken first. Their share in the collection is about 2.5%.
GSTO1 inh – GSTO1 inhibition, counter-screen for RBBP9 inhibitors. AID 1974. inhibition, % at 5.96 µM. recombinant GSTO1, activity-based probe fluorescence polarization. hit rate 1.1% among 300,000. P78417;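 active = inhibition above the campaign mean inhibition plus 3 SD, cut at about 35% in these data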;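 note: 0% = GSTO1-1 with DMSO and 100% = wells lacking GSTO1-1 enzyme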
Target sequence (P78417 whole entry, looked up): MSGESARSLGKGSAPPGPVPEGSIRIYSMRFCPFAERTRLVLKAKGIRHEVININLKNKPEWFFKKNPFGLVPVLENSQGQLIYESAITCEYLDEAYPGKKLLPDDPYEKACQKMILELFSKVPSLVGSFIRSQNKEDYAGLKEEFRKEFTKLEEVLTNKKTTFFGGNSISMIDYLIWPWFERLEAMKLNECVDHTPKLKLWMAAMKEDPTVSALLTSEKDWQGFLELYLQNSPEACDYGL
PRMT1 FP inh – inhibitors of human PRMT1; Q99873; recombinant PRMT1, activity-based probe fluorescence polarization; inhibition, % at 2.79 µM; hit rate 1.3% among 370,000; AID 652257;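 active = inhibition above about 21% made by adding two undisclosed values, limit read from the data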
PAD4 inh – inhibitors of human PAD4. inhibition, % at 6.36 µM. recombinant PAD4, RCA probe fluorescence polarization. hit rate 0.41% among 330,000. AID 485272. Q9UM07;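 active = percent inhibition above a cutoff equal to the mean of all tested compounds plus 3 SD, cut at about 15% in these data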;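 note: 0% = PAD4 with RCA probe and DMSO and 100% = probe without PAD4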
eLon inh – inhibitors of E. coli Lon protease; purified E. coli Lon protease, fluorescence polarization; hit rate 0.42% among 360,000; P0A9M0; inhibition, % at 7.94 µM; in the data active = inhibition above about 13%, passing the limit was not always enough;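 note: 0% = enzyme with probe and DMSO and 100% = no enzyme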
TDP2 inh – blocks human TDP2 phosphodiesterase activity; hit rate 0.34% among 370,000; inhibition, % at 12.8 µM; recombinant TDP2, T5PNP hydrolysis, p-nitrophenol absorbance 415 nm;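 active = inhibition above the mean of all tested compounds plus 3 SD, set per campaign, cut at about 25% in these data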;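 note: 0% = DMSO with enzyme and 100% = buffer with substrate but no TDP2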
Target sequence (O95551 whole entry, looked up): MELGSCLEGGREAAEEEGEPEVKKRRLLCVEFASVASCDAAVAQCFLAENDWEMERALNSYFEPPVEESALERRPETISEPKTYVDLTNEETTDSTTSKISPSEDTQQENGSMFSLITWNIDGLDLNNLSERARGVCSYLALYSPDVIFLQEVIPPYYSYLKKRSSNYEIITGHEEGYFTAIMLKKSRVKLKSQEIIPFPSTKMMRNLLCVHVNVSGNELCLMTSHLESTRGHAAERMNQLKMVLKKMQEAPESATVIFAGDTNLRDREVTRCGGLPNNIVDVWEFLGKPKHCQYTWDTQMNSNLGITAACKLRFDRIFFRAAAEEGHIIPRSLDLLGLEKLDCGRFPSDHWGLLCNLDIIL
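Incubation: 2 h at 37 °C; Test system: recombinant human TDP2; Quantity: enzyme 120 nM; Read-out basis: percent inhibition; Medium: 50 mM Tris-HCl pH 7.5 with Mg2+, KCl, DTT, BSA; Repeats: single replicate; Compound: 12.8 µM single point, 1% DMSO; Signal: epi absorbance; Reagent: 5 mM T5PNP chromogenic substrate; Benchmarks: no-enzyme high, DMSO-plus-enzyme low.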
GSTO1 confirm – confirmation of human GSTO1 inhibitors. recombinant GSTO1, probe fluorescence polarization. hit rate 54% among 2,400. inhibition, % at 5.96 µM. shares compounds with GSTO1 inh;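 active = inhibition above the primary screen's cutoff, its mean inhibition plus 3 SD, cut at about 35% in these data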;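 note: loss of polarization as inhibitors block binding of rhodamine sulfonate ester activity probe; 0% = GSTO1 with DMSO and 100% = wells lacking GSTO1 enzyme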
GSTO1 recomb ABPP – inhibitors of recombinant human GSTO1 | hit rate 30% among 130 | inhibition, % at 1 µM | shares compounds with GSTO1 inh | AID 463110 | gel ABPP SE-Rh probe fluorescence;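 active = inhibition of the enzyme GSTO1 above about 75%, limit read from the data; inactive = inhibition below that limit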
* marks the source's active call; other numbers are inactive results; . = no result shown.

SMILES	GSTO1 inh	PRMT1 FP inh	PAD4 inh	eLon inh	TDP2 inh	GSTO1 confirm	others
Cn1c2ccccc2c2cc(/C=N/NC(=O)c3cc(O)ccc3O)ccc21	82*	19	2	5	11	40*
Cc1ccc(S(=O)(=O)Oc2ccc(C3C4=C(CCCC4=O)N(CCC(=O)O)C4=C3C(=O)CCC4)cc2Cl)cc1	62*	8	-2	1	4	61*
NC(=S)N/N=C/c1coc2c(ccc3ccccc32)c1=O	13	-2	-7	2	-2	.
Cc1ccc(-n2c(SCc3cccc4ccccc34)nnc2-c2ccccn2)cc1	.	-8	.	.	-9	.
CCOC(=O)CC[C@H]1CC[C@]2(CCCN(S(=O)(=O)C3CCCCC3)C2)O1	.	-3	.	.	-7	.
CCCNC(=O)COC(=O)c1c2c(nc3ccccc13)CCC2	47*	3	5	4	4	2
O=C(O)c1cccc(Cn2c(Cl)c(/C=N/Nc3ccccc3)sc2=O)c1	50*	.	3	-51	.	65*
CCOC(=O)C1=C(SCC)c2cc3c(n2C1=O)CCCC3	38*	1	5	4	5	21
Cc1ccc(C)n1-c1ccc(N(C)C)cc1	46*	19	0	-11	21	6
O=C(CSC1=NC(=O)C(c2ccccc2)C(=O)N1)Nc1ccccc1[N+](=O)[O-] (stereo unspecified)	16	4	2	-1	1	.
Cc1onc(-c2ccc(Cl)cc2)c1-c1ccn(S(=O)(=O)c2ccccc2Cl)n1	.	-2	.	.	2	.
Cc1ccc(OCC(=O)NCCNC(=O)c2ccco2)cc1	1	-4	-5	7	-17	.
O=c1[nH]c(C2CCN(S(=O)(=O)c3ccccc3C(F)(F)F)CC2)nc2c1nnn2Cc1cccc(F)c1	47*	-2	-1	0	14	50*
N#CCC[C@H]1CC[C@]2(CCCN(Cc3ccc(Br)cc3)C2)O1	.	3	.	.	6	.
O=[N+]([O-])c1ccc(O)c(C=Nc2ccc3oc(Cc4ccc(Cl)cc4)nc3c2)c1	41*	.	-9	.	.	-1
O=S1(=O)c2ccc(N3CCN(Cc4ccccc4F)CC3)cc2Oc2ccccc2CN1Cc1cn(Cc2ccc(C(F)(F)F)cc2)nn1	.	1	.	.	8	.
COc1ccc(S(=O)(=O)Nc2ccc(O)c3ccccc23)cc1	70*	23*	7	10	42*	9
COc1ccc(S(=O)(=O)N2CCOCC2)cc1NC(=O)CN1CCN(C)CC1	38*	-3	-3	-8	-2	4
Cn1nc(C(=O)NC2CCCCC2)c2c1-c1ccccc1SC2	5	0	1	3	-15	.
C[C@@H]1COc2cc(Br)ccc2S(=O)(=O)N1Cc1cn(Cc2ccc(Cl)cc2)nn1	.	-2	.	.	-4	.
COC(=O)[C@H](CC(C)C)N1Cc2nnn(Cc3ccccc3)c2-c2ccccc2S1(=O)=O	.	-6	.	.	-9	.
COc1ccc(O)c(C(=O)C2c3ccccc3C(=O)N2c2ccc(C)cc2)c1 (stereo unspecified)	62*	3	-4	-2	-11	1
COc1ccccc1/C=C/C(=O)c1cc(Br)ccc1OC(=O)c1ccco1	7	-3	-4	0	-4	.
CC(N=Cc1cc([N+](=O)[O-])ccc1O)c1ccccc1 (stereo unspecified)	5	0	-5	-1	-7	.
COc1ccc(C=C(NC(=O)c2ccccc2)C(=O)O)cc1OC	.	-2	.	-3	2	.
SMILES	GSTO1 inh	PRMT1 FP inh	PAD4 inh	eLon inh	TDP2 inh	GSTO1 confirm	others
C=CCOc1ccccc1CN(C(=O)CCl)c1ccc2c(c1)OCO2	95*	2	-1	0	2	86*	GSTO1 recomb ABPP=75*
COc1ccc(NC(=O)C(OC(=O)c2ccc([N+](=O)[O-])o2)c2ccccc2)cc1Cl (stereo unspecified)	50*	3	-12	-9	5	10
CCC(C)n1c(-c2cccc(S(=O)(=O)N(CC)CC)c2)n[nH]c1=S (stereo unspecified)	0	0	2	-2	2	.
COc1ccccc1-n1ccnc(SCC(=O)NCc2ccccc2)c1=O	3	20	4	0	-9	.
CN1C(=O)/C(=C/c2ccc(-c3ccccc3[N+](=O)[O-])o2)SC1=Nc1ccc(Cl)c(C(=O)O)c1	72*	11	12	-4	6	79*
Cc1ccc(N(C)C)cc1	.	2	.	.	-5	.
CCOC(=O)c1c(NC(=O)CCl)sc(CN(C)C)c1-c1ccccc1	77*	2	6	1	-4	91*
Oc1[nH]c2c(Cl)cc(Cl)cc2c1N=NC(=S)NCC1CCCO1 (stereo unspecified)	51*	-3	-3	-7	-8	7
COC(CN(C(=O)CCl)C(C(=O)NC1CCCCC1)c1ccc(C)cc1)OC (stereo unspecified)	93*	2	2	-6	-3	91*	GSTO1 recomb ABPP=61
COc1ccccc1NS(=O)(=O)c1cc(N)ccc1N1CCOCC1	.	12	2	0	0	.
CCOC(=O)N(C)S(=O)(=O)c1ccccc1[N+](=O)[O-]	1	1	1	1	8	.
CCC(=O)/C=C1/Sc2ccc(OC)cc2N1CCO	1	0	-2	-7	-3	.
COc1ccccc1NS(=O)(=O)c1cc(NC(=O)C2=NNC(=O)CC2)ccc1C	.	4	-7	-6	7	.
CCOC(=O)NC1(NC2CCCCC2)Oc2ccccc2O1	52*	19	5	-5	0	7
C/C(=N\NC(=O)c1cc(O)ccc1O)c1cccc(NC(=O)c2cccc(Cl)c2)c1	56*	31*	-9	4	-1	17
CN(C)S(=O)(=O)n1cc(/C=C(\NC(=O)c2ccccc2Cl)C(=O)NCCCn2ccnc2)c2ccccc21	-1	-3	-3	-1	1	.
S=c1[nH]nc(-c2ccncc2)n1/N=C/C=C/c1ccco1	12	17	2	5	7	.
O=S(=O)(c1ccc(Cl)cc1)N1CCC2(CC1)CO2	96*	2	-4	2	-1	106*	GSTO1 recomb ABPP=64
Cc1ccc(-n2nc(C)c3c2OC(N)=C(C#N)C3c2ccc(C)o2)cc1 (stereo unspecified)	48*	19	-11	-4	-2	12
